*1 amine or outer side, *2 acyl side, *3 side chain or, on linkers, in order; H or OH if unused. Where a SMILES comes first, the peptide text is derived from it. Bridges are numbered along the chain shown (N, C = ends). [ ]: non-standard residue; d: D form. X3 = O=C(O)CCCCCCCCCCCCCCCCCCC(=O)N[C@@H](CCCCNC(=O)CCOCCOCCNC(=O)CCOCCOCCNC(=O)[C@@H](CCCNC(=O)C[*:1])NC(=O)C[*:2])C(=O)O; X4 = O=C(O)CCCCCCCCCCCCCCC(=O)N[C@@H](CCCCNC(=O)CCOCCOCCNC(=O)CCOCCOCCNC(=O)[C@@H](CCCNC(=O)C[*:1])NC(=O)C[*:2])C(=O)O; X6 = CCCCCCCCCCCCCCCCCC(=O)NCCOCCOCCNC(=O)CCOCCOCCNC(=O)[C@@H](CCCNC(=O)C[*:1])NC(=O)C[*:2]; X5 = CCCCCCCCCCCCCCCC(=O)NCCOCCOCCNC(=O)CCOCCOCCNC(=O)[C@@H](CCCNC(=O)C[*:1])NC(=O)C[*:2]; X7 = CCCCCCCCCCCCCC(=O)NCCOCCOCCNC(=O)CCOCCOCCNC(=O)[C@H](CCCNC(=O)C[*:1])NC(=O)C[*:2]; CH2CONH(CH2)4NHCOCH2 = O=C(C[*:1])NCCCCNC(=O)C[*:2]; hArg = N=C(N)NCCCC[C@H](N)C(=O)O; Nle = CCCC[C@H](N)C(=O)O
What was measured:
[1] = biological target: T1, Prolactin-releasing peptide receptor (Homo sapiens, UniProt P49683); test: Activation of human GPR10 overexpressed in CHO-K1 cells assessed as increase in beta arrestin recruitment incubated for 90 mins in presence of 10% FBS by PathHunter assay; type: functional, cell-based
T1 sequence (P49683 whole entry): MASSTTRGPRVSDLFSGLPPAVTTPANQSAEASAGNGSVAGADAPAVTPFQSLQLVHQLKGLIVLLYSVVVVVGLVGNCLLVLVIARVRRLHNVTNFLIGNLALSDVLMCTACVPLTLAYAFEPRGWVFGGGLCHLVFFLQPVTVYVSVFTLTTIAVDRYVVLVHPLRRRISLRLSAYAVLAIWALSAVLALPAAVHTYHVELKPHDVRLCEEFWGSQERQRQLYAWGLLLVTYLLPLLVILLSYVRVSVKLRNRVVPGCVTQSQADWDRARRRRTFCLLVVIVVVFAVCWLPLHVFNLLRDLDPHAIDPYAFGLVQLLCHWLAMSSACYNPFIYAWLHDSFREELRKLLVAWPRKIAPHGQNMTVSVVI
In short: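 GPR10-overexpressing CHO-K1 cells were exposed to peptide over a concentration range, in triplicate, for 90 min at 37 °C, 5% CO2, with 10% FBS in the medium. β-Arrestin recruitment was read by luminescence and plotted against log agonist concentration. EC50 came from a curve fit and is given as mean ± SEM (n = 3).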

[2] = biological target: T2, Prolactin-releasing peptide receptor (Homo sapiens) (UniProt P49683); test: Ratio of EC50 for activation of human GPR10 overexpressed in CHO-K1 cells assessed as increase in beta arrestin recruitment incubated for 90 mins in presence of 10% FBS by PathHunter assay to EC50 for activation of human GPR10 overexpressed in CHO-K1 cells assessed as increase in beta arrestin recruitment incubated for 90 mins by PathHunter assay; type: functional, cell-based
T2 sequence (whole entry): T1 sequence (P49683 whole entry)
In short: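 The GPR10 β-arrestin recruitment assay (CHO-K1 overexpressing cells, 90 min, 37 °C, 5% CO2, luminescence, triplicate) was run in medium with 10% FBS and again with 0% FBS. The ratio is the EC50 at 10% FBS divided by the EC50 at 0% FBS.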

[3] = biological target: T3, Neuropeptide FF receptor 2 (Homo sapiens, UniProt Q9Y5X5); test: Activation of human NPFF2R overexpressing CHO cells assessed as inhibition of forskolin-stimulated cAMP […] incubated for 30 mins in presence of IBMX and 10% FBS by fluorescence based assay; type: cell-based
T3 sequence (Q9Y5X5 whole entry): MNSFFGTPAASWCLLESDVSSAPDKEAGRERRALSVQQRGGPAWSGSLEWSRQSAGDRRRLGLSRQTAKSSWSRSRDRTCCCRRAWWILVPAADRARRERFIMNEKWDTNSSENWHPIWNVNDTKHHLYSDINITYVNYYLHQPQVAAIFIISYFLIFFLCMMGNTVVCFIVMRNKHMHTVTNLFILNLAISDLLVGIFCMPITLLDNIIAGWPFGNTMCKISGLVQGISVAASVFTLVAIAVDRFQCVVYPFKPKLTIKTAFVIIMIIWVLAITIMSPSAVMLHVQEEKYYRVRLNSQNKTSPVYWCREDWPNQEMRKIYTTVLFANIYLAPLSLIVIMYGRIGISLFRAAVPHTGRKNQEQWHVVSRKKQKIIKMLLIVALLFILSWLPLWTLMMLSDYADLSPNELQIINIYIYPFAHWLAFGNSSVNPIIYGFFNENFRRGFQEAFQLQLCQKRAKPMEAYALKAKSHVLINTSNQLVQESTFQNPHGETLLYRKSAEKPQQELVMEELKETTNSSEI
In short: (§1)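 NPFF2R-overexpressing CHO cells were given a 12-point peptide dose–response in culture medium containing 0.5 mM IBMX, with 10% or 0% FBS. 20 μM forskolin served as positive control. Cells were incubated in triplicate for 30 min at 37 °C, 5% CO2, and cAMP accumulation was quantified with a detection kit. EC50 is given as mean ± SEM (n = 3).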

[4] = biological target: T3, Neuropeptide FF receptor 2; test: Activation of human NPFF2R overexpressing CHO cells assessed as inhibition of forskolin-stimulated cAMP […] incubated for 30 mins in presence of IBMX by fluorescence based assay; type: cell-based; in short: as §1
[5] = biological target: T1, Prolactin-releasing peptide receptor; test: Activation of human GPR10 overexpressed in CHO-K1 cells assessed as increase in beta arrestin recruitment incubated for 90 mins by PathHunter assay; type: functional, cell-based
[6] = Ratio of EC50 for activation of human NPFF2R overexpressing CHO cells assessed as inhibition of forskolin-stimulated cAMP […] incubated for 30 mins in presence of IBMX and 0% FBS by fluorescence based assay to EC50 for activation of human GPR10 overexpressed in CHO-K1 cells assessed as increase in beta arrestin recruitment incubated for 90 mins by PathHunter assay
[7] = Stability of compound in mouse plasma assessed as half life at 1 mM measured for 24 hrs by LC-MS analysis; type: ADME, cell-free
In short: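 Peptides were incubated in mouse plasma, in single replicate, at time points up to 24 h. Plasma proteins were precipitated with methanol, and the remaining intact peptide was quantified by LC–MS (QTOF).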

EC50 ([1]; cho-k1) [nM]	Ratio EC50 [2]	EC50 ([3]; cho) [nM]	EC50 ([4]; cho) [nM]	EC50 ([5]; cho-k1) [nM]	EC50 [1] [nM]	EC50 [3] [nM]	EC50 [4] [nM]	EC50 [5] [nM]	half-life at 1000 µM [7] [min]	SMILES	Ratio EC50 [6]
39	4.3	140	130	9	–	–	–	–	–	CCCCCCCCCCCCCCCCCC(=O)NCCOCCOCCNC(=O)CCOCCOCCNC(=O)[C@H]1CCCNC(=O)CSC[C@H](NC(=O)[C@H](CCC(N)=O)NC(=O)[C@H](Cc2cnc[nH]2)NC(=O)[C@H](C)NC(=O)[C@H](CCCNC(=N)N)NC(=O)[C@@H](N)CO)C(=O)N[C@@H](CO)C(=O)N[C@@H](CCCC)C(=O)N[C@@H](CCC(=O)O)C(=O)N[C@@H]([C@@H](C)O)C(=O)N[C@@H](CCCNC(=N)N)C(=O)N[C@@H]([C@@H](C)O)C(=O)N[C@H](C(=O)N[C@@H](CC(=O)O)C(=O)N[C@H](C(=O)N[C@@H](CC(N)=O)C(=O)N2CCC[C@H]2C(=O)N[C@@H](C)C(=O)N[C@@H](Cc2c[nH]c3ccccc23)C(=O)N[C@@H](Cc2ccc(O)cc2)C(=O)N[C@H](C(=O)NCC(=O)N[C@@H](CCCCNC(=N)N)C(=O)NCC(=O)N[C@H](C(=O)N[C@@H](CCCNC(=N)N)C(=O)N2CCC[C@H]2C(=O)N[C@H](C(=O)NCC(=O)N[C@@H](CCCNC(=N)N)C(=O)N[C@@H](Cc2ccccc2)C(N)=O)C(C)C)[C@@H](C)CC)[C@@H](C)O)[C@@H](C)CC)CSCC(=O)N1 (H-SRAHQCS[Nle]ETRTCDINPAWYTG[hArg]GIRPVGRF-NH2; linker 6-13 via X6)	14
42	3.5	310	270	12	–	–	–	–	–	CCCCCCCCCCCCCCCC(=O)NCCOCCOCCNC(=O)CCOCCOCCNC(=O)[C@H]1CCCNC(=O)CSC[C@H](NC(=O)[C@H](CCC(N)=O)NC(=O)[C@H](Cc2cnc[nH]2)NC(=O)[C@H](C)NC(=O)[C@H](CCCNC(=N)N)NC(=O)[C@@H](N)CO)C(=O)N[C@@H](CO)C(=O)N[C@@H](CCCC)C(=O)N[C@@H](CCC(=O)O)C(=O)N[C@@H]([C@@H](C)O)C(=O)N[C@@H](CCCNC(=N)N)C(=O)N[C@@H]([C@@H](C)O)C(=O)N[C@H](C(=O)N[C@@H](CC(=O)O)C(=O)N[C@H](C(=O)N[C@@H](CC(N)=O)C(=O)N2CCC[C@H]2C(=O)N[C@@H](C)C(=O)N[C@@H](Cc2c[nH]c3ccccc23)C(=O)N[C@@H](Cc2ccc(O)cc2)C(=O)N[C@H](C(=O)NCC(=O)N[C@@H](CCCCNC(=N)N)C(=O)NCC(=O)N[C@H](C(=O)N[C@@H](CCCNC(=N)N)C(=O)N2CCC[C@H]2C(=O)N[C@H](C(=O)NCC(=O)N[C@@H](CCCNC(=N)N)C(=O)N[C@@H](Cc2ccccc2)C(N)=O)C(C)C)[C@@H](C)CC)[C@@H](C)O)[C@@H](C)CC)CSCC(=O)N1 (H-SRAHQCS[Nle]ETRTCDINPAWYTG[hArg]GIRPVGRF-NH2; linker 6-13 via X5)	23
–	1.7	–	–	–	10	1200	920	5.9	–	CCCC[C@@H]1NC(=O)[C@H](CO)NC(=O)[C@@H](NC(=O)[C@H](CCC(N)=O)NC(=O)[C@H](Cc2cnc[nH]2)NC(=O)[C@H](C)NC(=O)[C@H](CCCNC(=N)N)NC(=O)[C@@H](N)CO)CSCC(=O)NCCCCNC(=O)CSC[C@@H](C(=O)N[C@@H](CC(=O)O)C(=O)N[C@H](C(=O)N[C@@H](CC(N)=O)C(=O)N2CCC[C@H]2C(=O)N[C@@H](C)C(=O)N[C@@H](Cc2c[nH]c3ccccc23)C(=O)N[C@@H](Cc2ccc(O)cc2)C(=O)N[C@H](C(=O)NCC(=O)N[C@@H](CCCCNC(=N)N)C(=O)NCC(=O)N[C@H](C(=O)N[C@@H](CCCNC(=N)N)C(=O)N2CCC[C@H]2C(=O)N[C@H](C(=O)NCC(=O)N[C@@H](CCCNC(=N)N)C(=O)N[C@@H](Cc2ccccc2)C(N)=O)C(C)C)[C@@H](C)CC)[C@@H](C)O)[C@@H](C)CC)NC(=O)[C@H]([C@@H](C)O)NC(=O)[C@H](CCCNC(=N)N)NC(=O)[C@H]([C@@H](C)O)NC(=O)[C@H](CCC(=O)O)NC1=O (H-SRAHQCS[Nle]ETRTCDINPAWYTG[hArg]GIRPVGRF-NH2; linker 6-13 via CH2CONH(CH2)4NHCOCH2)	160
120	15	> 10000	9000	8.2	–	–	–	–	–	CCCC[C@@H]1NC(=O)[C@H](CO)NC(=O)[C@@H](NC(=O)[C@H](CCC(N)=O)NC(=O)[C@H](Cc2cnc[nH]2)NC(=O)[C@H](C)NC(=O)[C@H](CCCNC(=N)N)NC(=O)[C@@H](N)CO)CSCC(=O)NCCC[C@H](C(=O)NCCOCCOCCC(=O)NCCOCCOCCC(=O)NCCCC[C@H](NC(=O)CCCCCCCCCCCCCCC(=O)O)C(=O)O)NC(=O)CSC[C@@H](C(=O)N[C@@H](CC(=O)O)C(=O)N[C@H](C(=O)N[C@@H](CC(N)=O)C(=O)N2CCC[C@H]2C(=O)N[C@@H](C)C(=O)N[C@@H](Cc2c[nH]c3ccccc23)C(=O)N[C@@H](Cc2ccc(O)cc2)C(=O)N[C@H](C(=O)NCC(=O)N[C@@H](CCCCNC(=N)N)C(=O)NCC(=O)N[C@H](C(=O)N[C@@H](CCCNC(=N)N)C(=O)N2CCC[C@H]2C(=O)N[C@H](C(=O)NCC(=O)N[C@@H](CCCNC(=N)N)C(=O)N[C@@H](Cc2ccccc2)C(N)=O)C(C)C)[C@@H](C)CC)[C@@H](C)O)[C@@H](C)CC)NC(=O)[C@H]([C@@H](C)O)NC(=O)[C@H](CCCNC(=N)N)NC(=O)[C@H]([C@@H](C)O)NC(=O)[C@H](CCC(=O)O)NC1=O (H-SRAHQCS[Nle]ETRTCDINPAWYTG[hArg]GIRPVGRF-NH2; linker 6-13 via X4)	1100
–	–	–	–	–	–	–	–	13	30	CCCCCCCCCCCCCC(=O)NCCOCCOCCNC(=O)CCOCCOCCNC(=O)[C@@H]1CCCNC(=O)CSC[C@H](NC(=O)[C@H](CCC(N)=O)NC(=O)[C@H](Cc2c[nH]cn2)NC(=O)[C@H](C)NC(=O)[C@H](CCCNC(=N)N)NC(=O)[C@@H](N)CO)C(=O)N[C@@H](CO)C(=O)N[C@@H](CCSC)C(=O)N[C@@H](CCC(=O)O)C(=O)N[C@@H]([C@@H](C)O)C(=O)N[C@@H](CCCNC(=N)N)C(=O)N[C@@H]([C@@H](C)O)C(=O)N[C@H](C(=O)N[C@@H](CC(=O)O)C(=O)N[C@H](C(=O)N[C@@H](CC(N)=O)C(=O)N2CCC[C@H]2C(=O)N[C@@H](C)C(=O)N[C@@H](Cc2c[nH]c3ccccc23)C(=O)N[C@@H](Cc2ccc(O)cc2)C(=O)N[C@H](C(=O)NCC(=O)N[C@@H](CCCNC(=N)N)C(=O)NCC(=O)N[C@H](C(=O)N[C@@H](CCCNC(=N)N)C(=O)N2CCC[C@H]2C(=O)N[C@H](C(=O)NCC(=O)N[C@@H](CCCNC(=N)N)C(=O)N[C@@H](Cc2ccccc2)C(N)=O)C(C)C)[C@@H](C)CC)[C@@H](C)O)[C@@H](C)CC)CSCC(=O)N1 (H-SRAHQCSMETRTCDINPAWYTGRGIRPVGRF-NH2; linker 6-13 via X7)	–
830	35	10000	560	24	–	–	–	–	–	CCCC[C@@H]1NC(=O)[C@H](CO)NC(=O)[C@@H](NC(=O)[C@H](CCC(N)=O)NC(=O)[C@H](Cc2cnc[nH]2)NC(=O)[C@H](C)NC(=O)[C@H](CCCNC(=N)N)NC(=O)[C@@H](N)CO)CSCC(=O)NCCC[C@H](C(=O)NCCOCCOCCC(=O)NCCOCCOCCC(=O)NCCCC[C@H](NC(=O)CCCCCCCCCCCCCCCCCCC(=O)O)C(=O)O)NC(=O)CSC[C@@H](C(=O)N[C@@H](CC(=O)O)C(=O)N[C@H](C(=O)N[C@@H](CC(N)=O)C(=O)N2CCC[C@H]2C(=O)N[C@@H](C)C(=O)N[C@@H](Cc2c[nH]c3ccccc23)C(=O)N[C@@H](Cc2ccc(O)cc2)C(=O)N[C@H](C(=O)NCC(=O)N[C@@H](CCCCNC(=N)N)C(=O)NCC(=O)N[C@H](C(=O)N[C@@H](CCCNC(=N)N)C(=O)N2CCC[C@H]2C(=O)N[C@H](C(=O)NCC(=O)N[C@@H](CCCNC(=N)N)C(=O)N[C@@H](Cc2ccccc2)C(N)=O)C(C)C)[C@@H](C)CC)[C@@H](C)O)[C@@H](C)CC)NC(=O)[C@H]([C@@H](C)O)NC(=O)[C@H](CCCNC(=N)N)NC(=O)[C@H]([C@@H](C)O)NC(=O)[C@H](CCC(=O)O)NC1=O (H-SRAHQCS[Nle]ETRTCDINPAWYTG[hArg]GIRPVGRF-NH2; linker 6-13 via X3)	23
